Source: PubChem (Broad Institute)
IDH1 mut inh – inhibitors of IDH1 R132H reductase, primary screen, biochemical, plate reader, single point | diaphorase/resazurin fluorescence, 60 min | 70,000 compounds, 0.18% hits | Isocitrate dehydrogenase [NADP] cytoplasmic (Homo sapiens), O75874 | inhibition, % at 10 µM; in the data active means inhibition above about 34%;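 further: 0% = DMSO and 100% = no enzyme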
T cruzi growth-1 – T. cruzi intracellular proliferation inhibitors, primary screen, cell-based, beta-gal Tulahuen parasites, NIH3T3 host, luminescence; T. cruzi beta-gal in NIH3T3, GalScreen luminescence, 90 h; inhibition, % at 8.34 µM; 77,000 compounds, 5.9% hits; AID 624255, 2012;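 active means mean inhibition above about 93%, with at least 55% of replicates each passing it, limit read from the data, passing the limit was not always enough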
Pf Dd2 growth – P. falciparum Dd2 growth inhibitors, primary screen, SYBR Green fluorescence, single dose replicates; 94,000 compounds, 2.3% hits; 72 h; hits give low values; activity change, % at 10 µM; in the data active means activity change below about -80%
KDM4C inh – inhibitors of GASC-1 (KDM4C) histone demethylase, primary screen, biochemical, single concentration HTS. 96,000 compounds, 0.15% hits. GST-KDM4C 2-372, H3K9me3 peptide, LANCE TR-FRET. inhibition, % at 12.5 µM. Lysine-specific demethylase 4C (Homo sapiens), Q9H3R0;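 active means mean replicate inhibition above about 25%, with at least 55% of replicates also reaching it, limit read from the data, passing the limit was not always enough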
Target sequence (Q9H3R0 2-372 limits assumed): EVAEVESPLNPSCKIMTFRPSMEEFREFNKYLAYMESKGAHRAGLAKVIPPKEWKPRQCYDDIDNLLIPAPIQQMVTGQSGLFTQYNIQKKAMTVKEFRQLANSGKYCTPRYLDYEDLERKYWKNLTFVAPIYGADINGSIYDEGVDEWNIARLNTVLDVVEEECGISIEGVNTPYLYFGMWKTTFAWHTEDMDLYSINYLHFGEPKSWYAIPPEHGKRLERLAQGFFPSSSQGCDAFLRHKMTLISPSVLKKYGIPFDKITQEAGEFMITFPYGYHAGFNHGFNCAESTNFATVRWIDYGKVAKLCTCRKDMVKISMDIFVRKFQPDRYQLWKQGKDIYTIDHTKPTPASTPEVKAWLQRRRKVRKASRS
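Compound: one test concentration per compound; Material: GST-GASC-1 enzyme fragment 2-372; Amount: GASC-1 enzyme at 10 nM final in reaction; Also added: H3K9me3 peptide substrate, Fe(II), 2-oxoglutarate; Technique: LANCE TR-FRET; Times: 30 min demethylation and 1 h detection at room temperature.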
T cruzi growth-2 – T. cruzi intracellular proliferation inhibitors, confirmation, cell-based, NIH3T3 host, beta-gal parasite, luminescence, cherry-pick. shares compounds with T cruzi growth-1. T. cruzi beta-gal in NIH3T3, GalScreen luminescence, 90 h. inhibition, % at 8.35 µM. 5,600 compounds, 72% hits;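 active means mean replicate inhibition above about 95% and at least 55% of replicates individually reaching it, limit read from the data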
T cruzi growth-3 – inhibitors of intracellular T. cruzi replication, confirmation, NIH3T3 host cells, beta-gal parasites, cherry-pick, set 2. shares compounds with T cruzi growth-1. T. cruzi beta-gal in NIH3T3, GalScreen luminescence, 90 h. inhibition, % at 2.09 µM. 5,600 compounds, 21% hits. AID 651740, 2012;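 active means mean inhibition above about 95%, with at least 55% of replicates also reaching it, limit read from the data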;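 further: plate controls were neutral control median for no effect and positive control median for full effect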
NIH3T3 tox – cytotoxicity in mouse NIH/3T3 fibroblasts, confirmation, cytotoxicity control for T. cruzi proliferation inhibitor project, cell-based, cherry-pick, single point; NIH/3T3 viability, CellTiter-Glo ATP luminescence, 90 h; shares compounds with T cruzi growth-1; AID 651742, 2012; 5,600 compounds, 14% hits; cytotoxicity (signal decrease), % at 8.35 µM;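 active means mean signal decrease across replicates above about 35% based on untreated-well scatter, with enough replicates individually passing, limit read from the data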;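 further: 0% = median of neutral control wells and 100% = median of positive control wells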
NIH3T3 tox 2 – NIH/3T3 fibroblast cytotoxicity, confirmation, cytotoxicity control, cell-based, cherry-pick, single point, set 2; 5,600 compounds, 56% hits; NIH/3T3 viability, CellTiter-Glo ATP luminescence, 90 h; shares compounds with T cruzi growth-1; AID 651744, 2012; inhibition, % at 24.9 µM;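 active means mean loss of cell viability signal at or above a set limit, and enough replicates individually reaching it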;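 further: 0% = median of neutral control wells and 100% = median of positive control wells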
Active calls of the source: *; ? = inconclusive; / = not tested or not shown. Compounds with a hit are over-represented: about 5.9% of the library has one in this group of screens.

SMILES	IDH1 mut inh	T cruzi growth-1	Pf Dd2 growth	KDM4C inh	T cruzi growth-2	T cruzi growth-3	NIH3T3 tox	NIH3T3 tox 2
CCCNC(=O)[C@@H]1[C@@H](CO)[C@@H]2Cn3c(ccc(C4=CCCC4)c3=O)[C@@H]2N1C(=O)c1cnccn1	/	97*	-7	-1	22	0	-22	-3
CCc1cnc(N2[C@H](C#N)[C@H](c3ccc(-c4cccc(F)c4)cc3)[C@@H]2CO)s1	/	102*	-34	-3	98*	108*	-1	25
CN(C)C(=O)c1ccc(-c2ccc3c(c2)[C@@H]2[C@@H](CCN2C(=O)c2ccccc2F)[C@H](CO)N3)cc1	/	43	-4	-2	/	/	/	/
CN(C)C(=O)c1cccc(-c2ccc([C@H]3[C@H](CO)N4CCCCN(CCC(F)(F)F)C[C@@H]34)cc2)c1	/	105*	-20	0	109*	86	5	25*
CCOC(=O)c1ccc(NC(=O)C(C)Sc2nc3ccccc3[nH]2)cc1 (stereo not given)	0	/	/	/	/	/	/	/
COc1ccccc1C#Cc1ccc2c(c1)O[C@H](CN(C)Cc1cccnc1)[C@H](C)CN([C@@H](C)CO)S2(=O)=O	/	/	-32	-3	/	/	/	/
COc1cccc(S(=O)(=O)N2CCCCN3[C@H](CO)[C@H](c4ccc(C#CC(C)C)cc4)[C@H]3C2)c1	/	97*	-69	1	106*	108*	33	103*
CCCN(C)C[C@H]1OCCCC[C@H](C)Oc2ccc(NC(=O)Nc3ccc(C(F)(F)F)cc3)cc2C(=O)N([C@@H](C)CO)C[C@H]1C	0	54	-69	-1	/	/	/	/
COCC#Cc1ccc([C@@H]2[C@@H](CO)N3CCCCN(Cc4ccncc4)C[C@H]23)cc1	/	57	8	4	/	/	/	/
N#C[C@@H]1[C@@H](c2ccc(C#CC3CCCC3)cc2)[C@@H](CO)N1C(=O)c1cccc(F)c1	/	/	-39	-4	/	/	/	/
Cc1ccc(C)c(NC(=O)CSc2ncnc3sc4c(c23)CCC4)c1	0	/	/	/	/	/	/	/
CN(C)c1ccc2c(c1)[C@@H]1C[C@H](CC(=O)NCc3ccc(Oc4ccccc4)cc3)O[C@H](CO)[C@@H]1O2	-1	122*	-54	1	43	12	-1	?
C[C@H]1CN([C@@H](C)CO)C(=O)c2cc(C#CCN(C)C)cnc2O[C@H]1CN(C)Cc1ccc(-c2ccccc2)cc1	/	79	/	2	/	/	/	/
Cc1cccc(-c2ccc([C@H]3[C@@H](CO)N4CCCCN(S(=O)(=O)c5ccccc5C)C[C@@H]34)cc2)c1	/	111*	-13	-1	112*	89	9	-3
C[C@H]1CN([C@@H](C)CO)S(=O)(=O)c2ccc(C#CC3CC3)cc2O[C@H]1CN(C)C(=O)Cc1ccncc1	15	90	-68	1	/	/	/	/
O=C(Nc1cccc(S(=O)(=O)N2CCCC2)c1)c1cc(-n2cnnc2)ccc1Cl	0	/	/	/	/	/	/	/
C[C@H](CO)N1C[C@H](C)[C@H](CN(C)S(=O)(=O)c2ccc(F)cc2)OCCCC[C@H](C)Oc2ccc(N(C)C)cc2C1=O	/	?	-40	-1	96*	24	-12	-21
Cc1ccc(-n2nnnc2SCC(=O)c2ccc(O)c(O)c2)cc1	0	/	/	/	/	/	/	/
COC(=O)c1cc(NC(=O)CSc2nc(Nc3ccccc3)nc(N3CCOCC3)n2)ccc1Cl	0	/	/	/	/	/	/	/
CO[C@@H](CN(C)C(=O)Nc1ccc(Cl)cc1)[C@@H](C)CN(Cc1ccccc1Cl)[C@H](C)CO	0	111*	-46	-1	106*	64	28	31*
C=CCNC(=O)[C@H]1[C@@H]2C(=O)O[C@@H](c3ccccc3)[C@@H](c3ccccc3)N2[C@@H](c2ccc(OCCO)cc2)[C@]12C(=O)Nc1ccc(C#CCNC(N)=O)cc12	0	/	/	/	/	/	/	/
C[C@H](CO)N1C[C@H](C)[C@H](CN(C)S(=O)(=O)c2ccccc2)OCCCC[C@H](C)Oc2ccc(NS(=O)(=O)c3ccc(Cl)cc3)cc2C1=O	/	118*	-33	-3	104*	88	-18	-5
Nc1nc(SCC(=O)Nc2ccccc2C(F)(F)F)n[nH]1	0	/	/	/	/	/	/	/
C[C@@H]1CN([C@@H](C)CO)C(=O)c2cc(N(C)C)ccc2O[C@H]1CN(C)CC1CCCCC1	2	102*	5	2	-22	-99	-16	-4
N#C[C@H]1[C@@H](c2ccc(C3=CCCCC3)cc2)[C@@H](CO)N1C(=O)c1cccc(F)c1	-1	61	-31	5	/	/	/	/
CCOC(=O)c1c(NC(=O)C2CC(c3ccccc3O)=NO2)sc2c1CCCC2 (stereo not given)	0	/	/	/	/	/	/	/
COc1ccccc1NC(=O)N1CC[C@@H]2[C@H]1c1cc(-c3ccc(F)cc3)ccc1N(C)[C@@H]2CO	/	112*	-13	0	98*	107*	14	34*
Cc1ccc(S(=O)(=O)Nc2ccc3c(c2)C(=O)N([C@H](C)CO)C[C@H](C)[C@H](CN(C)CC2CC2)OCCCC[C@H](C)O3)cc1	/	?	-28	-1	?	48	-15	13
C[C@@H]1CN([C@@H](C)CO)C(=O)c2cccc(NC(=O)CCCCCC(=O)Nc3ccccc3N)c2O[C@@H]1CN(C)S(=O)(=O)c1ccc(Cl)cc1	0	98*	-93*	-2	103*	82	-13	11
COc1ccc(S(=O)(=O)N(C)C[C@H]2OCCCC[C@@H](C)Oc3ccc(NS(=O)(=O)c4cccs4)cc3C(=O)N([C@H](C)CO)C[C@H]2C)cc1	/	110*	-72	-3	113*	29	1	-20
